# Sampled rows, rich in hits. Any-hit rate of the full collection: about 1.6%.
# Rev-RRE block – HIV-1 Rev-RRE binding inhibitors, primary screen, biochemical, FRET, protein-RNA interaction. actives 0.79% (n = 97,000). P05866. Rev peptide-RRE RNA binding. inhibition, % at 8 µM;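 active means inhibition above the screen-wide mean plus 3 SD, cut at about 35% in these data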;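 further: 0% = median DMSO wells and 100% = median Neomycin B control wells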
# Target sequence (P05866 whole entry, looked up): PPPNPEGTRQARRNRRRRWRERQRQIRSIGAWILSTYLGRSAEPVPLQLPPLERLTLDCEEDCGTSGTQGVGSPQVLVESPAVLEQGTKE
#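 assay system = Cy5-tagged RRE RNA duplex with fluorescein-tagged Rev peptide | incubation = 5 + 15 min at 25 °C | also added = labelled Rev peptide | measure = % inhibition of FRET ratio versus controls | benchmarks = DMSO wells as 0% and neomycin B wells as 100% inhibition | measured by = FRET fluorescence readout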
# GALR2 ag – GALR2 receptor agonists, primary screen, cell-based; Galanin receptor type 2 (Homo sapiens), O43603; GALR2-expressing cells, agonist activation read-out; activation, % (test concentration not listed); actives 0.48% (n = 140,000); in the data active means activation above about 5%, passing the limit was not always enough;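 further: 0% = vehicle buffer wells and 100% = reference agonist at full effect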
# Target sequence (O43603 whole entry, looked up): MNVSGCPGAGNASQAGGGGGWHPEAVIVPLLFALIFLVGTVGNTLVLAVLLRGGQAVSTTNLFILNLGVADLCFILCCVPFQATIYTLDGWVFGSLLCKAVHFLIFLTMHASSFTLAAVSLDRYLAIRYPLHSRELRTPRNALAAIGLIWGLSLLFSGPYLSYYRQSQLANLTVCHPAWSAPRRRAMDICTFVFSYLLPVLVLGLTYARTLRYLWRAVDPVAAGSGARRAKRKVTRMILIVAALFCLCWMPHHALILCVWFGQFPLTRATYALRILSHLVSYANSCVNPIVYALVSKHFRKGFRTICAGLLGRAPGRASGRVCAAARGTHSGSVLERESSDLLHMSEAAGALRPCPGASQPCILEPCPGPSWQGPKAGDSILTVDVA
# S1P2 agonist – S1P2 receptor agonists, primary screen, cell-based; AID 729, 2007; activation, % at 4.5 µM; actives 0.46% (n = 97,000); S1P2-expressing cell line, agonist reporter read-out; Sphingosine 1-phosphate receptor 2 (Homo sapiens), O95136; in the data active means activation above about 16%;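 further: 0% = vehicle low control and 100% = maximal reference agonist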
# GALR2 antag – GALR2 antagonists in receptor-expressing cells, primary screen. Galanin receptor type 2 (Homo sapiens), O43603. antagonist mode. actives 0.39% (n = 140,000). inhibition, % at 4 µM;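 further: cells stimulated with galanin 1-16 at roughly its EC80; 0% = agonist challenge control and 100% = basal control without agonist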
# S1P2 antag – human S1P2 receptor antagonists, primary screen, cell-based. Sphingosine 1-phosphate receptor 2 (Homo sapiens), O95136. cell-based S1P2 antagonist assay, inhibition at 5 uM. inhibition, % at 5 µM. actives 0.21% (n = 97,000). AID 736, 2007; in the data active means inhibition above about 45%;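 further: CRE beta-lactamase reporter cells expressing human S1P2 stimulated with S1P; 0% = agonist at EC80 alone and 100% = agonist plus reference antagonist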
# GALR2 blk conf – GALR2 antagonists, retest of hits, confirmation, cell-based; shares compounds with GALR2 antag; GALR2-expressing cells, antagonist mode, inhibition; inhibition, % at 4 µM; actives 60% (n = 480);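 further: cells stimulated with galanin at about its EC80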
# BLA inhib ctr – inhibitors of NFAT-driven beta-lactamase reporter, confirmation, counter-screen for GALR2 antagonist project, CHO NFAT-bla cells, FRET readout; shares compounds with GALR2 antag; thapsigargin-stimulated; inhibition, % at 4.2 µM; actives 36% (n = 480);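 active means inhibition above the mean inhibition across tested compounds plus 3 SD, cut at about 27% in these data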;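 further: 0% = 500 nM thapsigargin stimulated wells and 100% = unstimulated BSA only wells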
# Active calls of the source: *; nt = no result shown; [ ] = dose if it differs, or a comment. Unless noted, no stated cut-off is given here; in the data, active means inhibition above about 27%; inactive means the rest.
SMILES,Rev-RRE block,GALR2 ag,S1P2 agonist,GALR2 antag,S1P2 antag,GALR2 blk conf,BLA inhib ctr
CCC1CCC2(CC1)NC(=O)N(CC(=O)c1c(C)[nH]c3ccccc13)C2=O (stereo unspecified),nt,-2,nt,-2,nt,nt,nt
C=CCn1c(C)cc(C(=O)Cn2ncc(Cl)c(Cl)c2=O)c1C,nt,-2,nt,57*,nt,46*,21
NC(=O)C1CCN(C(=O)/C=C/c2ccco2)CC1,nt,-1,nt,-3,nt,nt,nt
O=c1[nH][nH]c(-c2ccccc2)c1C=Nc1ccc(Cl)cc1,8,-3,-3,29*,18,19,0
Cc1onc(-c2c(F)cccc2Cl)c1C(=O)OCC(=O)NC(c1ccccc1)c1ccccc1,8,0,1,0,-2,nt,nt
COCCCNC(=O)c1c(N)n(-c2cccc(S(N)(=O)=O)c2)c2nc3ccccc3nc12,1,3,11,0,-15,nt,nt
CCCCOc1ncnc2c1[nH]c1ccc(F)cc12,2,-3,1,37*,63*,35*,-4
CCN(CC)CCOC(=O)c1ccc(NC(=O)C(C)NC(=O)C23CC4CC(CC(C4)C2)C3)cc1 (stereo unspecified),nt,0,nt,6,nt,nt,nt
N#CCCN(C(=O)Nc1ccc(Cl)c(Cl)c1)c1ccccc1,nt,-1,nt,2,nt,nt,nt
COc1ccccc1N=c1sc2ccccc2n1C,1,-1,-3,-5,-9,nt,nt
CCCCOCCCNc1ncnc2c1[nH]c1ccccc12,9,-1,-1,47*,29,31*,23
CCCOc1ccc(NC(=O)CC2C(=O)N(Cc3ccccc3)C(=S)N2Cc2cccs2)cc1 (stereo unspecified),nt,0,nt,5,nt,nt,nt
CC1(C)CC(=O)C2=C(C1)N(c1cccc(O)c1)C1=C(C2)C(=O)CC(C)(C)C1,8,2,0,43*,26,25,25
CC(CCc1ccccc1)NC(=O)COC(=O)c1cccc2ccccc12 (stereo unspecified),nt,-1,nt,-3,nt,nt,nt
Cn1nc(-c2ccc(Cl)cc2)nc2c(=O)n(C)c(=O)nc1-2,26,4,-3,94*,99*,100*,95*
COc1ccc(-c2cc(-c3cc(OC)ccc3O)[nH]n2)cc1,11,-3,-5,12,-15,nt,nt
CC(=NC(C)C)C1=C(O)C(C)OC1=O (stereo unspecified),nt,-1,nt,-4,nt,nt,nt
COc1ccc(COc2cc(-c3cccc(OC)c3)nc3ccc(NC(=O)C(C)C)cc23)cc1,nt,-2,nt,-8,nt,nt,nt
CC1CCN(c2c(NCC3CCC(C(=O)NCc4ccccc4Cl)CC3)c(=O)c2=O)CC1 (stereo unspecified),nt,-1,nt,-18,nt,nt,nt
O=C(Nc1ccc2nc(-c3cccnc3)[nH]c2c1)C12CC3CC(CC(C3)C1)C2,-2,-3,-7,43*,4,30*,10
O=C(CSCc1nc2ccccc2[nH]1)N1CCN(c2ccc(F)cc2)CC1,8,-3,-13,30*,10,23,11
CCN(CC)CCNC(=O)C(=O)NCC1OCCN1S(=O)(=O)c1ccc([N+](=O)[O-])cc1 (stereo unspecified),nt,-3,nt,2,nt,nt,nt
O=C(CSc1nnnn1C1CC2CCC1C2)Nc1ccnc2ccccc12 (stereo unspecified),nt,0,nt,45*,nt,64*,20
Cc1sc2ncnc(NCc3cccs3)c2c1C,10,-2,-1,28*,37,24,14
CC(NC(=O)c1ccccc1)c1nc2ccccc2n1Cc1ccccc1F (stereo unspecified),9,-1,-2,5,5,nt,nt
SMILES,Rev-RRE block,GALR2 ag,S1P2 agonist,GALR2 antag,S1P2 antag,GALR2 blk conf,BLA inhib ctr
Nc1nc(Nc2cccc(F)c2)nc2ccccc12,nt,-1,nt,31*,nt,24,13
O=S(=O)(/C(=C/c1ccc(C(F)(F)F)cc1)c1nc2ccccc2[nH]1)c1ccccc1,nt,2,nt,38*,nt,51*,45*
Cc1nn(-c2ccccc2)c2c1C(c1ccc([N+](=O)[O-])cc1)N1C(=N2)C(=O)Nc2ccccc21 (stereo unspecified),nt,0,nt,4,nt,nt,nt
CCOC(=O)C(O)(CC(=O)Nc1cc(F)ccc1C)C(F)(F)F (stereo unspecified),4,-2,-1,29*,7,8,5
Cc1sc(NC(=S)NC(=O)CCc2ccccc2)c(C(N)=O)c1C,nt,4,nt,33*,nt,28*,36*
Cc1ccc(-c2cn(-c3ccccc3)c(SCC(=O)NC3CCS(=O)(=O)C3)n2)cc1C (stereo unspecified),nt,0,nt,15,nt,nt,nt
Cc1ccc(NC2=Nc3ccccc3N3C2=Nc2c(c(C)nn2-c2ccccc2)C3c2ccc(O)c(O)c2)cc1 (stereo unspecified),8,4,-9,58*,77*,51*,69*
CCCCCCCCCCn1c2c(c(=N)c3c1CCC3)CCC2,13,-4,-5,36*,87*,30*,57*
CN(C(=O)COc1ccccc1C(=O)NCCOc1ccccc1)c1ccccc1,nt,-2,nt,29*,nt,43*,12
O=C(NC(Cc1ccccc1)C(=O)O)/C(=C/c1ccco1)NC(=O)c1cccc(Br)c1 (stereo unspecified),nt,0,nt,2,nt,nt,nt
CCc1cc(=O)oc2c(CN3CCCC3)c(O)c(Cl)cc12,7,2,9,-12,0,nt,nt
CC(=O)c1c(C)[nH]c(C(=O)COc2cc(C)ccc2C(C)C)c1C,18,-2,-1,33*,66*,50*,18
C=CCn1c(CCC(=O)Nc2ccc(C)c(Cl)c2)nnc1SCC(=O)Nc1ccccc1C,9,-1,-6,-7,17,nt,nt
CCOC(=O)/C(=C\c1cccnc1)C(=O)c1cc(C(C)=O)c(Nc2ccccc2)s1,7,-3,15,54*,60*,79*,71*
Cc1ccc(-c2nn3c(C)nnc3c3ccccc23)cc1S(=O)(=O)N1CCN(CCO)CC1,2,-1,0,-7,2,nt,nt
Cc1n[nH]c(C)c1N1C(=O)c2cccc3c(Br)ccc(c23)C1=O,3,-1,-10,44*,74*,28*,25
Cc1cccc(N(C(=O)c2nsc(Cl)c2Cl)C(C(=O)NC2CCCC2)c2ccc(O)cc2)c1 (stereo unspecified),nt,1,nt,1,nt,nt,nt
CCOC(=O)COc1ccccc1/C=C\[N+](=O)[O-],nt,-3,nt,30*,nt,43*,30*
COc1cc(C2C(C#N)=C(N)Oc3c2c(-c2ccccc2)nn3-c2ccccc2)cc(OC)c1OC (stereo unspecified),nt,3,nt,5,nt,nt,nt
CCN1CCN(Cc2ccc(NC(=O)CC3Oc4ccc(C)cc4NC3=O)cc2)CC1 (stereo unspecified),-2,-2,-6,34*,16,2,3
N=c1c(C(=O)NC2CCCC2)cc2c(=O)n3ccccc3nc2n1C1CCCC1,2,3,6,-9,-11,nt,nt
CCNCCNc1ccc(Cl)cc1[N+](=O)[O-],6,-1,-7,5,-16,nt,nt
CCOc1ccc(OCC)c(S(=O)(=O)NNC(=O)c2c(C)nc3ccccn23)c1,nt,1,nt,3,nt,nt,nt
COc1ccc(NC(=O)c2cc(S(=O)(=O)N(C)C)ccc2N2CCCC2)cc1Cl,nt,-1,nt,28*,nt,2,0
O=C(/C=C/c1ccc(S(=O)(=O)N2CCOCC2)cc1)NCc1ccccc1,nt,0,nt,5,nt,nt,nt

# Source: PubChem
